SMILES strings stand for the structures.

Data set [1] is filed under the species Rattus norvegicus. The data set can be described thus: Biodistribution in rat cerebellum, expressed as percent I.D./g tissue. The note with it: in vivo. It is filed as ADME, organism-based. The procedure, abridged: (§1)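 Male Sprague–Dawley rats (190–200 g) received 30 μCi (1.1 MBq) of the 18F-labelled tracer i.v. into a tail vein, formulated in physiological saline and given within 15 min of end of synthesis. Rats were decapitated at selected times, and the brain was removed and dissected on ice. Regions were weighed and gamma-counted alongside injected-dose aliquots, and values were expressed as % I.D./g tissue.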

The species entered for data set [2] is Rattus norvegicus. In words: Biodistribution in rat superior coliculus, expressed as percent I.D./g tissue. It is filed as ADME, organism-based. The note with it: in vivo. The procedure, abridged:
as §1

The species named for data set [3] is Rattus norvegicus. The data set can be described thus: Biodistribution in rat thalamus, expressed as percent I.D./g tissue. The following applies: in vivo. It is filed as ADME, organism-based. The procedure, abridged: as §1
Data set [4] can be described thus: Binding affinity towards human Nicotinic acetylcholine receptor was determined using [3H]-cytisine.
A short description of data set [5]: Binding affinity towards human Nicotinic acetylcholine receptor was determined using [3H]epibatidine.
For data set [6], the target named is Neuronal acetylcholine receptor; alpha4/beta2 (Homo sapiens, UniProt P17787+P43681). In words: Binding affinity against human Nicotinic acetylcholine receptor alpha4-beta2.
Neuronal acetylcholine receptor; alpha4/beta2, sequence (P17787 whole entry): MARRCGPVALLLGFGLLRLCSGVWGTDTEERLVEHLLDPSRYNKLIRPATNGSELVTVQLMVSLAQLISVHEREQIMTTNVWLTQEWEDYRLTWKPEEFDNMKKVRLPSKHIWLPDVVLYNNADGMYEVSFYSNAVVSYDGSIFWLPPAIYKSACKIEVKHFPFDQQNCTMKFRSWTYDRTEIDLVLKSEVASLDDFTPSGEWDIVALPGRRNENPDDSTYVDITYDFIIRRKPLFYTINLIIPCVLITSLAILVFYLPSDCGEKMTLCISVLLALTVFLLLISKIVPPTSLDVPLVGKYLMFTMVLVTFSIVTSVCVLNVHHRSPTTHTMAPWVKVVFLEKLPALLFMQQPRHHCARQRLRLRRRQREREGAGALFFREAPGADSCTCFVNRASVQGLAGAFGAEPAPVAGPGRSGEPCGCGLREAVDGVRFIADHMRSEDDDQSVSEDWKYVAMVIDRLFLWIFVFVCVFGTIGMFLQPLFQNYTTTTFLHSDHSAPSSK
Neuronal acetylcholine receptor; alpha4/beta2, sequence (P43681 whole entry): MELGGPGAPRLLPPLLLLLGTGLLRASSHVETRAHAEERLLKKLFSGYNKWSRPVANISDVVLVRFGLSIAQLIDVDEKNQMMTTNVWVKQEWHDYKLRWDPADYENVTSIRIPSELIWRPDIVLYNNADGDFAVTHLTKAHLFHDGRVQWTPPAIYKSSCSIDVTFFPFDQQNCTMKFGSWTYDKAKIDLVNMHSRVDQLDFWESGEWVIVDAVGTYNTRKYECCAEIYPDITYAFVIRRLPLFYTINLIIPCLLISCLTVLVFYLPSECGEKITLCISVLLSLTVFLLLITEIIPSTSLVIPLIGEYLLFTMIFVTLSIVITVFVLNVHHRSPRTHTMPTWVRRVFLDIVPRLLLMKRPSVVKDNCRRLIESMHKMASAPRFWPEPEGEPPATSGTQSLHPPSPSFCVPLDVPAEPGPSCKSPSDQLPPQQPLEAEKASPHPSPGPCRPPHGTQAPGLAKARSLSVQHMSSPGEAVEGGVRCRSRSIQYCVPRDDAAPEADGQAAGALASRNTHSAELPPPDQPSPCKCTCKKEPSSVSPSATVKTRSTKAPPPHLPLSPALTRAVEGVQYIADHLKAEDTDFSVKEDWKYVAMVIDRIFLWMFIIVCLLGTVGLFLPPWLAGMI

With `CN1C2CCCC1CC(NC(=O)c1nn(C)c3ccccc13)C2` (stereo not drawn) [GRANISETRON], the Biodistribution in data set [1] is recorded as 0.2%; in data set [2], 0.6%; in data set [3], 0.9%.
One may read the Ki as the equilibrium dissociation constant of an inhibitor or competing ligand from its target. Low readings indicate tighter binding, high ones weaker binding. With `Fc1ncccc1OC[C@@H]1CCN1`, the values for the Biodistribution in data set [1], in data set [2] and in data set [3] were 0.2%, 0.2% and 0.3%, respectively. In addition, the Ki in data set [4] is 48 pM; in data set [5], 46 pM.
For the molecule `CNC(=O)Oc1ccc2c(c1)[C@]1(C)CCN(C)[C@@H]1N2C` [PHYSOSTIGMINE], the Biodistribution in data set [1] is 0.2%; in data set [2], 0.4%; in data set [3], 0.5%.
Regarding `Clc1ccc(C2CC3CCC2N3)cn1` (stereo not drawn) [EPIBATIDINE], the Biodistribution in data set [1], in data set [2] and in data set [3] was 0.2% each time.
Turning to `c1cncc(OC[C@@H]2CCN2)c1`, the Ki in data set [6] is 50 pM.
For `O=c1cccc2n1CC1CNC[C@H]2C1` (single isomer, unassigned) [CYTISINICLINE], the Biodistribution in data set [1], in data set [2] and in data set [3] was 0.2% in each case.

The values are drawn from ChEMBL document CHEMBL1132247, “Synthesis and nicotinic acetylcholine receptor in vivo binding properties of 2-fluoro-3-[2(S)-2-azetidinylmethoxy]pyridine: a new positron emission tomography ligand for nicotinic receptors” (J Med Chem, 1999).
